NR2E3 ag-1 – human photoreceptor-specific nuclear receptor agonism | 360,000 tested, 0.35% active | CHO-S Gal4-NCOR/VP16-NR2E3 two-hybrid, luciferase | inhibition of corepressor binding, % at 3.98 µM | AID 602229;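 active = inhibition above the mean of all tested compounds plus 3 SD, cut at about 70% in these data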;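 note: higher means lower luciferase signal from less NR2E3 corepressor binding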
697 NFkB inh – inhibitors of the PMA/ionomycin-induced NF-kB reporter in 697 B cells | inhibition, % at 4 µM | 330,000 tested, 0.33% active | 697 B-cell NF-kB luciferase reporter, 16 h | AID 435022; in the data active = inhibition above about 35%
FGF22 binding – shifts melting point of recombinant human FGF22. Q9HCT0. recombinant FGF22 thermal shift, SYPRO orange fluorescence; percent of sucrose octasulfate shift, DMSO zero. activity (Tm shift, normalised), % at 9.99 µM. 340,000 tested, 1.5% active;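 active = mean Tm shift, scaled 0 neutral to 100 positive control, at about 1.3% or above, every replicate too, limit read from the data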
Target sequence (Q9HCT0 whole entry, looked up): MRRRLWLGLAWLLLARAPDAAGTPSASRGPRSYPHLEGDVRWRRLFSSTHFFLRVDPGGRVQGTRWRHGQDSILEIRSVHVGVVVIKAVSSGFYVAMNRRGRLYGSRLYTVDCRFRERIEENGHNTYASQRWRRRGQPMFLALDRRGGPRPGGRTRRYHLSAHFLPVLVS
Jurkat NFkB inh – inhibitors of the PMA/ionomycin-induced NF-kB reporter in Jurkat cells; PMA/ionomycin-induced NF-kB luciferase reporter, luminescence; inhibition, % at 4 µM; AID 435003; 330,000 tested, 0.53% active; in the data active = inhibition above about 50%
NR2E3 ag-2 – activates human photoreceptor nuclear receptor NR2E3 | GST-NR2E3/biotin-RetCOR TR-FRET, 1536-well | Q9Y5X4 | 320,000 tested, 0.12% active | inhibition of corepressor binding, % at 4.78 µM;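 active = percent inhibition above the cutoff of mean plus 3 SD of all tested compounds, set per screening campaign, cut at about 20% in these data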
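Test system: GST-NR2E3 and biotin-RetCOR proteins | Quantity: 1.35 nM GST-tagged NR2E3 final | Medium: Tris pH 7.5 | Also added: 7 nM biotin-RetCOR | Dosing: Compound at 4.8 µM, single dose | Timing: 5 h at 4 °C | Detection: Time-resolved FRET | Read-out basis: Percent inhibition | Benchmarks: Biotin wells as high control, 0.6% DMSO wells as low control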
miR-122 sensor – inhibitors of miR-122 in Huh7 cells | Huh7 miR-122 Renilla luciferase sensor, 48 h; neutral wells = 0, positive control = 100 | activation (reporter increase), % at 12.5 µM | 340,000 tested, 0.3% active;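 active = mean replicate activation score at least 90 and every replicate individually at or above 90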;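 note: higher luciferase means less miR-122 activity so hits act as miR-122 inhibitors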
NR2E3 ag confirm – NR2E3 agonism confirmed in two-hybrid assay. AID 624378. shares compounds with NR2E3 ag-1. inhibition, % at 3.98 µM. CHO-S mammalian two-hybrid NR2E3-NCOR, luciferase luminescence. 2,300 tested, 51% active;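 active = average inhibition above a cutoff equal to the mean inhibition of all tested compounds plus one SD, cut at about 70% in these data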
GAL4-VP16 luc – counter-screen for NR2E3 agonists: GAL4-VP16 reporter inhibitors; shares compounds with NR2E3 ag-1; 2,300 tested, 29% active; CHO-S GAL4-VP16 luciferase reporter, luminescence; inhibition, % at 3.98 µM; AID 624379;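 active = mean inhibition above a cutoff equal to the average over all tested compounds plus one standard deviation, cut at about 70% in these data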;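 note: luciferase from a UAS reporter driven by GAL4-VP16 transactivation; higher means less reporter light so more repression of VP16 activity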
Of the large screens only hits and unclear results are named; the others gave an inactive call (follow-up assays come after a bar, where shown). A selection: hits, their analogues and other compounds. The true share with any hit is near 2.2%.

Cc1cccc(-n2ncc3c(N(C)C4CCCCC4)ncnc32)c1	NR2E3 ag-1 73 | NR2E3 ag confirm inactive | GAL4-VP16 luc inactive
CCOC(=O)N1CCN(C(=O)c2cc(COc3ccc4ncccc4c3)on2)CC1	none | NR2E3 ag confirm 83 | GAL4-VP16 luc 76
C[C@H](CO)N1C[C@H](C)[C@H](CN(C)S(=O)(=O)c2ccc(F)cc2)Oc2ncc(C#CC3CCCCC3)cc2C1=O	none (no result: NR2E3 ag-1, 697 NFkB inh, Jurkat NFkB inh, NR2E3 ag-2)
CCc1sc(C(=O)Nc2nc(-c3ccccn3)cs2)cc1C	none (no result: FGF22 binding, NR2E3 ag-2)
Fc1ccc(-c2nc3c(-c4ccccc4)cnn3cc2CCN2CCOCC2)cc1	none (no result: miR-122 sensor)
CC(=O)Nc1ccc(NC(=O)c2ccc(N(C)S(=O)(=O)c3ccc(C)cc3)cc2)cc1	none
Cn1c(Sc2nc3ccccc3n2C)nc2ccccc21	NR2E3 ag-1 76 (no result: FGF22 binding, miR-122 sensor) | NR2E3 ag confirm inactive | GAL4-VP16 luc inactive
O=C(Nc1ccc2nn(-c3ccccc3)nc2c1)c1cccnc1	none (no result: FGF22 binding)
CC(CNC(=O)c1cc(COc2ccc3ncccc3c2)on1)c1ccccc1 (centres undefined)	NR2E3 ag-1 105 | NR2E3 ag confirm 96 | GAL4-VP16 luc 80
N#CC(C#N)=C1C=CC=CN1/C(=C\c1ccco1)C(=O)c1ccccc1	none (no result: 697 NFkB inh, Jurkat NFkB inh, miR-122 sensor)
COc1ccccc1-n1cc(CN2CCN(CC=C(C)C)C(CCO)C2)cn1 (centres undefined)	none
CO[C@@H]1CN(C)C(=O)c2cc(NC(=O)c3ccccc3)ccc2OC[C@@H](C)N(C(=O)C2CC2)C[C@@H]1C	none (no result: NR2E3 ag-1, 697 NFkB inh, Jurkat NFkB inh, NR2E3 ag-2)
C[C@@H]1CN([C@H](C)CO)C(=O)c2cccc(NC(=O)CCCCCC(=O)Nc3ccccc3N)c2O[C@@H]1CN(C)C(=O)NC1CCCCC1	none (no result: NR2E3 ag-1, 697 NFkB inh, Jurkat NFkB inh, NR2E3 ag-2, miR-122 sensor)
CCCNC(=O)c1ccc(N2CCC3(CC2)CC(c2cccc(Br)c2)=NO3)c([N+](=O)[O-])c1	none | NR2E3 ag confirm 74 | GAL4-VP16 luc inactive
Cc1ccc(O)c(N=Nc2ccc(S(=O)(=O)N3CCCC3)cc2)c1	none
Cc1nn(C)c(C(=O)NCc2ccc(Cl)cc2)c1Cl	none (no result: FGF22 binding) | NR2E3 ag confirm 89 | GAL4-VP16 luc 75
C[C@@H]1CN([C@@H](C)CO)C(=O)c2cc(NC(=O)Cc3cn(C)c4ccccc34)ccc2O[C@@H]1CN(C)S(=O)(=O)c1ccc(Cl)cc1	none (no result: NR2E3 ag-1, 697 NFkB inh, Jurkat NFkB inh, NR2E3 ag-2)
COc1cccc2c1OC[C@@H](CO)[C@H]2N(C)C(=O)Nc1ccc(Cl)cc1Cl	none (no result: FGF22 binding) | NR2E3 ag confirm inactive | GAL4-VP16 luc inactive
C[C@@H]1CN([C@H](C)CO)C(=O)c2cccc(NC(=O)CCCCCC(=O)Nc3ccccc3N)c2O[C@H]1CN(C)S(C)(=O)=O	none (no result: NR2E3 ag-1, 697 NFkB inh, Jurkat NFkB inh, NR2E3 ag-2, miR-122 sensor)
O=C(c1cc(COc2c(F)cccc2F)on1)N1CCC(c2ccncc2)CC1	none | NR2E3 ag confirm 83 | GAL4-VP16 luc 73
O=C(NCc1cccnc1)c1cc(C(=O)C2CC2)c[nH]1	none
C[C@H]1CN([C@@H](C)CO)C(=O)Cc2cc(NC(=O)C3CCCCC3)ccc2O[C@H]1CN(C)S(=O)(=O)c1cn(C)cn1	none (no result: NR2E3 ag-1, 697 NFkB inh, Jurkat NFkB inh, NR2E3 ag-2)
CC(=O)N(C[C@H]1N[C@H](CO)[C@H]1c1ccc(-c2cccnc2)cc1)C1CCCC1	none (no result: NR2E3 ag-1, 697 NFkB inh, Jurkat NFkB inh, NR2E3 ag-2)
O=C(O)C1C2C=CC(C2)C1C(=O)Nc1ccc2c(c1)OCCO2 (centres undefined)	none (no result: FGF22 binding) | NR2E3 ag confirm inactive | GAL4-VP16 luc inactive
Cc1nn(Cc2ccccc2Cl)c2sc(C(=O)Nc3nccs3)cc12	none (no result: FGF22 binding, miR-122 sensor)
Cc1cccnc1CN1CCN(C(=O)c2cc(COc3ccc4ncccc4c3)on2)CC1	NR2E3 ag-1 78 (no result: miR-122 sensor) | NR2E3 ag confirm 99 | GAL4-VP16 luc 88
O=C(c1cc(COc2ccc3ncccc3c2)on1)N1CCC[C@H]1CO	NR2E3 ag-1 81 | NR2E3 ag confirm inactive | GAL4-VP16 luc inactive
O=C(NCc1ccccc1Cl)c1cc(C(=O)C2CC2)c[nH]1	none | NR2E3 ag confirm inactive | GAL4-VP16 luc inactive

Compound activity from PubChem.
